# Experimental data taken from ChEMBL document CHEMBL1148449, “Discovery, modeling, and human pharmacokinetics of N-(2-acetyl-4,6-dimethylphenyl)-3-(3,4-dimethylisoxazol-5-ylsulfamoyl)thiophene-2-carboxamide (TBC3711), a second generation, ETA selective, and orally bioavailable endothelin antagonist” (J Med Chem, 2004).
# Where a SMILES comes first, the peptide text is derived from it. [ ]: non-standard residue; d: D form. The star is where a group is joined. Piperazinyl(4-Ph) = c1ccc(N2CCN(*)CC2)cc1; dGly(2-thienyl) = N[C@@H](C(=O)O)c1cccs1
# What was measured:
# [1] = target: Endothelin-1 receptor (Homo sapiens) (UniProt P25101); assay: Selectivity towards endothelin A receptor in human.
# [2] = target: T1, Endothelin-1 receptor (Homo sapiens, UniProt P25101); assay: Displacement of [125I]ET-1 from Endothelin A receptor
# T1 sequence (P25101 whole entry): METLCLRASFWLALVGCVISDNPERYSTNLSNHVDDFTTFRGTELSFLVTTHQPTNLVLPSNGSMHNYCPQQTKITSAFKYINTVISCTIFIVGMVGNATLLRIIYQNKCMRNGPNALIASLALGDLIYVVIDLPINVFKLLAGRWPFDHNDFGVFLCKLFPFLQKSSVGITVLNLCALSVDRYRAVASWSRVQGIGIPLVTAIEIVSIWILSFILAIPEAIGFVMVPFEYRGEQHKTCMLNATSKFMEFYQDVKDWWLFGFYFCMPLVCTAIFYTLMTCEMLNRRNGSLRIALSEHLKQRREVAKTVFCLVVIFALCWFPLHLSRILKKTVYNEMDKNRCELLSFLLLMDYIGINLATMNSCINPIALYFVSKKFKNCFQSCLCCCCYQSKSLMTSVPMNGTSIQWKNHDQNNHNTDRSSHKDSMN
# [3] = Half life period was determined; format: ADME, organism-based; conditions: rat, in vivo
# How it was run: (§1)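 Rats given 50 mg/kg orally. Plasma was separated at once by centrifugation and stored at -80 °C. Proteins were precipitated with acetonitrile and drug measured by HPLC to give Cmax, AUC and t1/2.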
# [4] = Compound was evaluated for area under the curve expressed as (h*ug/ml); format: ADME, organism-based; design: concentration or dose not given beside the values; conditions: rat, in vivo
# How it was run: as §1
# [5] = Cmax in rat plasma after oral dose (50 mg/Kg); format: ADME, organism-based; design: dose 50 mg/Kg, route oral
# How it was run: as §1
# [6] = Compound was evaluated for oral bioavailability in rats; conditions: rat, in vivo
# [7] = Half life period was evaluated in rat; 0.5-1.0; format: ADME, organism-based; conditions: in vivo
# [8] = target: Endothelin receptor (Rattus norvegicus) (UniProt P26684+P21451); assay: Selectivity for endothelin A receptor over endothelin receptor B; format: protein assay
# [9] = target: T2, Endothelin-1 receptor (Rattus norvegicus, UniProt P26684); assay: Binding affinity towards Endothelin A receptor
# T2 sequence (P26684 whole entry): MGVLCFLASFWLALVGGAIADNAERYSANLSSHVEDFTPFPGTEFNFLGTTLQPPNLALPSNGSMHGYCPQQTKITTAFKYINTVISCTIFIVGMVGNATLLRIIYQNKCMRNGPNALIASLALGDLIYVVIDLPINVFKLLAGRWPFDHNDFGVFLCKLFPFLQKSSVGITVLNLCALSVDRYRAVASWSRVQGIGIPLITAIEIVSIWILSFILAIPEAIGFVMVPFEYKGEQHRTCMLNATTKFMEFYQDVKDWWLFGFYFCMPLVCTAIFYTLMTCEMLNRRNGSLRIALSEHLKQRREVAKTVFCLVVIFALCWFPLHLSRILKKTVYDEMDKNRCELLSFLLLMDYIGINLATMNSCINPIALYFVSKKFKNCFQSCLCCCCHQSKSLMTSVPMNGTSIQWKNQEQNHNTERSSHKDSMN
# [10] = system: Rattus norvegicus; assay: Compound was evaluated for oral dose to effect 50% inhibition of mean pulmonary arterial pressure (MPAP; format: functional, Artery
# How it was run: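 Acute hypoxia-induced pulmonary hypertension model in rats. Compound given orally; the oral dose giving 50% inhibition of the increase in mean pulmonary arterial pressure is reported.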
# [11] = Maximal plasma concentration in rat after oral administration at 50 mg/kg; format: ADME, organism-based; design: dose 50 mg/kg, route oral
# How it was run: as §1
# [12] = target: T3, Endothelin-1 receptor (Rattus norvegicus) (UniProt P26684); assay: Selectivity towards endothelin A receptor in rat.
# T3 sequence (whole entry): T2 sequence (P26684 whole entry)
# Chain of Endothelin receptor (Rattus norvegicus) (P21451 whole entry, looked up, one chain of several): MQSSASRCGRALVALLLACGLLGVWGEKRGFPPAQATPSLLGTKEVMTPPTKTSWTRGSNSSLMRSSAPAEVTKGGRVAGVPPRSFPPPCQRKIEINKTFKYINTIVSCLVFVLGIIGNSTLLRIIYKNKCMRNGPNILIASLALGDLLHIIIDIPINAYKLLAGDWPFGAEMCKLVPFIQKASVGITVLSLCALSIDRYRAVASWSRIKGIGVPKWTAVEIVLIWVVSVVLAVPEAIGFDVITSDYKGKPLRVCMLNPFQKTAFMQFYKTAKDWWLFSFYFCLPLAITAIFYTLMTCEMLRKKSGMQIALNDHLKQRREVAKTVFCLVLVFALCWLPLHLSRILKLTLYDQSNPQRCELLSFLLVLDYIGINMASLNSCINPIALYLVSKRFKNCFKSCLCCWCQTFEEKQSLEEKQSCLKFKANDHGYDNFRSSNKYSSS
Structure (SMILES),Selectivity [1],IC50 [2],half-life [3],AUC [4],Cmax [5],further results
Cc1cc(C)c(NC(=O)c2sccc2S(=O)(=O)Nc2onc(C)c2Cl)c(C(=O)C2CCCCC2)c1,13000,1.37 nM,–,–,–,–
Cc1cc(C)c(NC(=O)c2sccc2S(=O)(=O)Nc2onc(C)c2Cl)c(C#N)c1C,608000,0.05 nM,5.11 h,373 µg·h/mL,45700 ng/mL,–
CC(=O)c1cc(C)cc(C)c1NC(=O)c1sc(C)cc1S(=O)(=O)Nc1onc(C)c1Cl,4500,0.21 nM,2.7 h,327 µg·h/mL,68900 ng/mL,bioavailability [6]: 49%
Cc1cc(C)c(NC(=O)c2sccc2S(=O)(=O)Nc2onc(C)c2Cl)c(C)c1CO,–,–,–,–,2400 ng/mL,–
Cc1cc(C)c(NC(=O)c2sccc2S(=O)(=O)Nc2onc(C)c2Cl)c(C(=O)N(C)C)c1,12300,0.07 nM,1.19 h,27.2 µg·h/mL,10900 ng/mL,–
C/C(=N\O)c1cc(C)cc(C)c1NC(=O)c1sccc1S(=O)(=O)Nc1onc(C)c1Cl,24500,0.02 nM,5.2 h,39.5 µg·h/mL,6920 ng/mL,–
Cc1cc(C)c(NC(=O)c2sccc2S(=O)(=O)Nc2onc(C)c2Cl)c(C)c1C#N,–,–,–,–,17300 ng/mL,–
Cc1cc(C)c(NC(=O)c2sccc2S(=O)(=O)Nc2onc(C)c2C)c(C#N)c1C,328000,0.08 nM,5.3 h,667 µg·h/mL,85800 ng/mL,–
CC(C)C[C@@H]1NC(=O)[C@@H](c2cccs2)NC(=O)[C@H](CC(=O)[O-])NC(=O)[C@H](CC(=O)N2CCN(c3ccccc3)CC2)NC(=O)[C@@H](CC(=O)[O-])NC(=O)[C@@H](Cc2c[nH]c3ccccc23)NC1=O.[Na+].[Na+] (cyclo(D(Piperazinyl(4-Ph))D[dGly(2-thienyl)]L[dW][dD])),–,–,–,–,–,half-life [7]: 1 h; Selectivity [8]: 540
CCCCN(CCCC)C(=O)CN1C[C@H](c2ccc3c(c2)OCO3)[C@@H](C(=O)O)[C@@H]1c1ccc(OC)cc1,–,–,–,–,–,bioavailability [6]: 60%
COc1cc(OC)nc(O[C@H](C(=O)O)C(OC)(c2ccccc2)c2ccccc2)n1,–,–,–,–,–,Ki [9]: 6 nM; Selectivity [8]: 60
CCC(=O)c1cc(C)cc(C)c1NC(=O)c1sccc1S(=O)(=O)Nc1onc(C)c1Cl,214000,0.06 nM,–,–,–,–
CCCCc1ccc2c(n1)[C@@H](c1ccc(OC)cc1C[C@H](C)C(=O)O)[C@H](C(=O)O)[C@H]2c1ccc2c(c1)OCO2,–,–,–,–,–,Ki [9]: 0.034 nM; Selectivity [8]: 3; bioavailability [6]: 40%
Cc1cc(C)c(NC(=O)c2sccc2S(=O)(=O)Nc2onc(C)c2Cl)c(-c2ncco2)c1,119000,0.08 nM,5.3 h,362 µg·h/mL,66000 ng/mL,–
Cc1cc(C)c(NC(=O)c2sccc2S(=O)(=O)Nc2onc(C)c2Cl)c(C(=O)CS(C)(=O)=O)c1,66500,0.1 nM,12.2 h,636 µg·h/mL,37300 ng/mL,ED50 [10]: > 5 mg/kg; bioavailability [6]: 16%
Cc1cc(C)c(NC(=O)c2sccc2S(=O)(=O)Nc2onc(C)c2Cl)c(S(C)(=O)=O)c1,325000,0.03 nM,1.7 h,28.2 µg·h/mL,–,Cmax [11]: 10300 ng/mL
Cc1cc(C)c(NS(C)(=O)=O)c(C)c1NC(=O)c1sccc1S(=O)(=O)Nc1onc(C)c1Cl,–,–,–,–,2800 ng/mL,–
CC(=O)c1c(C)c(C)cc(C)c1NC(=O)c1sccc1S(=O)(=O)Nc1onc(C)c1Cl,1.18e+06,0.02 nM,1.68 h,53.8 µg·h/mL,10800 ng/mL,–
CCC(=O)c1c(C)c(C)cc(C)c1NC(=O)c1sccc1S(=O)(=O)Nc1onc(C)c1Cl,216000,0.03 nM,1.47 h,24.3 µg·h/mL,13000 ng/mL,–
CC(C)C[C@@H]1NC(=O)[C@@H](C(C)C)NC(=O)[C@@H]2CCCN2C(=O)[C@@H](CC(=O)O)NC(=O)[C@@H](Cc2c[nH]c3ccccc23)NC1=O [BQ-123] (cyclo(L[dW][dD]P[dV])),–,22 nM,–,–,–,Selectivity [8]: 818

Structure (SMILES),Selectivity [1],IC50 [2],half-life [3],AUC [4],Cmax [5],further results
Cc1cc(C)c(N(C)C)c(C)c1NC(=O)c1sccc1S(=O)(=O)Nc1onc(C)c1Cl,–,–,–,–,3200 ng/mL,–
Cc1cc(C)c(NC(=O)c2sccc2S(=O)(=O)Nc2onc(C)c2Cl)c(C(=O)c2ccccc2)c1,46000,0.39 nM,3.95 h,141 µg·h/mL,33400 ng/mL,–
Cc1cc(-c2ncco2)cc(C)c1NC(=O)c1sccc1S(=O)(=O)Nc1onc(C)c1Cl,1900,1.27 nM,–,–,–,–
Cc1cc(C)c(NC(=O)c2sccc2S(=O)(=O)Nc2onc(C)c2Cl)c(Cl)c1,166000,0.09 nM,2.6 h,172 µg·h/mL,47500 ng/mL,–
Cc1cc(C)c(NC(=O)c2sccc2S(=O)(=O)Nc2onc(C)c2Cl)c(C)c1,7000,0.15 nM,–,–,–,–
CCCc1c(O)c(C(C)=O)cc(C(C)=O)c1NC(=O)c1sccc1S(=O)(=O)Nc1onc(C)c1Cl,–,12.4 nM,–,–,–,Selectivity [12]: 1000
Cc1cc(C)c(NC(=O)c2sccc2S(=O)(=O)Nc2onc(C)c2Cl)c(C(=O)C(C)C)c1,–,0.11 nM,–,–,59200 ng/mL,Selectivity [12]: 144000
Cc1cc(C)c(NC(=O)c2sccc2S(=O)(=O)Nc2onc(C)c2Cl)c(C(=O)C2CC2)c1,331000,0.03 nM,5.4 h,365 µg·h/mL,53400 ng/mL,–
Cc1cc(C)c(S(N)(=O)=O)c(C)c1NC(=O)c1sccc1S(=O)(=O)Nc1onc(C)c1Cl,–,–,–,–,2900 ng/mL,–
Cc1cc(C)c(NC(=O)c2sccc2S(=O)(=O)Nc2onc(C)c2Cl)c(C(=O)N(C)CC(C)(C)C)c1,15900,0.68 nM,–,–,–,–
Cc1cc(C)c(NC(=O)c2sccc2S(=O)(=O)Nc2onc(C)c2Cl)c(-c2ccccc2)c1,1900,1.47 nM,–,–,–,–
Cc1cc(C)c(NC(=O)c2sccc2S(=O)(=O)Nc2onc(C)c2Cl)c(C(=O)O)c1,600,2.62 nM,–,–,–,–
CO/N=C(\C)c1cc(C)cc(C)c1NC(=O)c1sccc1S(=O)(=O)Nc1onc(C)c1Cl,56000,0.04 nM,1.2 h,33.5 µg·h/mL,13800 ng/mL,–
Cc1cc(C)c(NC(=O)c2sccc2S(=O)(=O)Nc2onc(C)c2Cl)c(S(=O)(=O)C(C)C)c1,8800,0.05 nM,–,–,–,–
COc1c(C)cc(C)c(NC(=O)c2sccc2S(=O)(=O)Nc2onc(C)c2Cl)c1C,–,–,–,–,4000 ng/mL,–
Cc1cc(C)c(OC2CC2)c(C)c1NC(=O)c1sccc1S(=O)(=O)Nc1onc(C)c1Cl,–,–,–,–,6100 ng/mL,–
CCCS(=O)(=O)c1cc(C)cc(C)c1NC(=O)c1sccc1S(=O)(=O)Nc1onc(C)c1Cl,6100,0.06 nM,1.3 h,5.9 µg·h/mL,2900 ng/mL,–
CC(=O)OCc1c(C)cc(C)c(NC(=O)c2sccc2S(=O)(=O)Nc2onc(C)c2Cl)c1C,–,–,–,–,3800 ng/mL,–
